Source: ChEMBL document CHEMBL2057143, “Identification of a class of novel tubulin inhibitors” (J Med Chem, 2012)
Active and inactive are the calls of the source. No cut-off for these calls is given here.

Columns and labels:
[1] = tested on: SK-BR-3; experiment: Growth inhibition of human SKBR3 cells after 48 hrs by MTT assay; assay type: functional, cell-based; settings: SK-BR-3, 48 h
Summary of the method: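 Cells were seeded for 24 h, then exposed to a range of compound concentrations (DMSO ≤0.1% final) for 48 h. MTT (0.5 mg/mL) was added for 2 h, formazan was dissolved in DMSO and A570 read. Six replicates; IC50 from nonlinear regression.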

[2] = tested on: SK-BR-3; experiment: Binding affinity to alpha-tubulin in human SKBR3 cell lysate at 25 uM after 30 mins by mass spectrometric analysis; assay type: cell-free
Summary of the method: (§1)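 SKBR-3 cells (1.0 × 10^7) were lysed in NP-40 buffer with protease inhibitors and sonicated. Lysate was incubated with biotinylated probe (25 μM final) for 1 h at room temperature, then with neutravidin resin for 30 min. After five binding-buffer washes, bound proteins were eluted with buffer containing compound at 25 and 50 μM. Resin was boiled in SDS buffer. Samples were run on SDS-PAGE and silver-stained; bands were trypsin-digested in-gel and analysed by LC-QTOF/MS.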

[3] = tested on: SK-BR-3; experiment: Binding affinity to beta-tubulin in human SKBR3 cell lysate at 25 uM after 30 mins by mass spectrometric analysis; assay type: cell-free; summary of the method: as §1
[4] = target: Heat shock protein beta-1 (Homo sapiens) (UniProt P04792); experiment: Binding affinity to Hsp27 in human SKBR3 cell lysate at 25 uM after 30 mins by mass spectrometric analysis; assay type: cell-free; settings: SK-BR-3; summary of the method: as §1
Chain of Heat shock protein beta-1 (Homo sapiens) (P04792 whole entry): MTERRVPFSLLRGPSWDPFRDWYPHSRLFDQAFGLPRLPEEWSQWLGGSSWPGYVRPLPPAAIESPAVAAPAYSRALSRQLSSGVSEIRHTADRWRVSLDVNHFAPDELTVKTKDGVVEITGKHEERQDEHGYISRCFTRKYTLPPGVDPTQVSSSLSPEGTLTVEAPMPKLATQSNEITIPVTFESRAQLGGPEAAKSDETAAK

[5] = tested on: SK-BR-3; experiment: Binding affinity to pure alpha-tubulin in human SKBR3 cell lysate at 25 to 50 uM after 1 hr by Western blot analysis; assay type: cell-free
Summary of the method: (§2)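 Pure proteins, 10 μM bovine brain tubulin or recombinant Hsp27, were tested in separate experiments. Each was incubated with 2 μM biotinylated probe for 1 h at room temperature, then with neutravidin resin for 30 min. After five washes with binding buffer, bound protein was eluted twice with buffer containing compound at 25 and 50 μM. Eluates and resin were denatured, run on SDS-PAGE, transferred to PVDF and probed with α-/β-tubulin or Hsp27 antibodies.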

[6] = tested on: SK-BR-3; experiment: Binding affinity to pure beta-tubulin in human SKBR3 cell lysate at 25 to 50 uM after 1 hr by Western blot analysis; assay type: cell-free; summary of the method: as §2
[7] = target: Heat shock protein beta-1 (Homo sapiens) (UniProt P04792); experiment: Binding affinity to pure Hsp27 in human SKBR3 cell lysate at 25 to 50 uM after 1 hr by Western blot analysis; assay type: cell-free; settings: SK-BR-3; summary of the method: as §2
[8] = organism: Bos taurus; experiment: Binding affinity to bovine brain tubulin at 2 uM after 1 hr by SDS-PAGE analysis in preincubated with 10 uM colchicine
Summary of the method: (§3)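 Bovine brain tubulin (10 μM) was preincubated with 10 μM colchicine or paclitaxel for 1 h at room temperature. It was then incubated with 2 μM biotinylated probe in binding buffer for 1 h at room temperature and loaded onto a neutravidin resin column for 30 min. The resin was washed five times with binding buffer, then twice with buffer containing compound (25, 50 μM). Eluates and resin were analysed by SDS-PAGE and Western blot with tubulin antibody.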

[9] = organism: Bos taurus; experiment: Binding affinity to bovine brain tubulin at 2 uM after 1 hr by SDS-PAGE analysis in preincubated with 10 uM paclitaxel; summary of the method: as §3
[10] = target: Heat shock protein beta-1 (Homo sapiens) (UniProt P04792); experiment: Induction of Hsp27 phosphorylation in human SKBR3 cells at 50 to 100 nM after 24 hrs by SDS-PAGE analysis; assay type: cell-based; settings: SK-BR-3
Summary of the method: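 SKBR-3 cells were treated for 24 h with 50 and 100 nM nocodazole, with compound or KRIBB3 run alongside. Lysates (50 μg protein) were separated on 12% SDS-PAGE and transferred to PVDF. Membranes were blocked 1 h and probed for pSer78 Hsp27, with total Hsp27 and actin as loading controls, then detected by HRP secondary and ECL.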

[11] = target: Heat shock protein beta-1 (Homo sapiens) (UniProt P04792); experiment: Binding affinity to pure Hsp27 in human SKBR3 cell lysate at 2 uM after 1 hr by Western blot analysis; settings: SK-BR-3
[12] = target: Heat shock protein beta-1 (Homo sapiens) (UniProt P04792); experiment: Inhibition of Hsp27 phosphorylation in human SKBR3 cells at 0.5 to 1 uM after 24 hrs by Western blot analysis; settings: SK-BR-3
[13] = organism: Bos taurus; experiment: Inhibition of bovine brain tubulin polymerization after 20 mins by spectrophotometric analysis
[14] = target: T1, Tubulin (Homo sapiens) (UniProt P68371+Q9H4B7+P0DPH7+P68366+Q13509+Q71U36+P04350+Q3ZCM7+P07437+P68363+Q9BQE3+Q6PEY2+Q13885+Q9BVA1+Q9BUF5); experiment: Inhibition of tubulin polymerization in human SKBR3 cells assessed as microtubule disorganization at 0.5 to 1 uM after 12 hrs by fluorescence microscopic analysis; assay type: cell-based; settings: SK-BR-3
Summary of the method: (§4)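 SKBR-3 cells in chamber slides were grown to 70% confluence, then treated with 0.5 or 1 μM compound for 12 and 24 h; untreated cells and 0.05 μM nocodazole served as controls. Cells were fixed in 4% paraformaldehyde, permeabilized with 0.2% Triton X-100 and blocked with 2% goat serum. They were stained with biotinylated anti-tubulin (1:200, overnight 4 °C) plus Alexa Fluor 488 streptavidin and imaged by fluorescence microscopy.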

[15] = target: T1, Tubulin (Homo sapiens); experiment: Inhibition of tubulin polymerization in human SKBR3 cells assessed as decrease in microtubule density at 0.5 to 1 uM after 12 hrs by fluorescence microscopic analysis; assay type: cell-based; settings: SK-BR-3; summary of the method: as §4
[16] = target: T1, Tubulin (Homo sapiens); experiment: Inhibition of tubulin polymerization in human SKBR3 cells assessed as microtubule disorganization at 0.5 to 1 uM after 24 hrs by fluorescence microscopic analysis; assay type: cell-based; settings: SK-BR-3; summary of the method: as §4
[17] = target: T1, Tubulin (Homo sapiens); experiment: Inhibition of tubulin polymerization in human SKBR3 cells assessed as decrease in microtubule density at 0.5 to 1 uM after 24 hrs by fluorescence microscopic analysis; assay type: cell-based; settings: SK-BR-3; summary of the method: as §4

Cc1ccc(C)c(COc2cc(NC(=O)Cc3ccccc3)ccc2N(C)S(C)(=O)=O)c1
IC50 [1]: 121 µM

CN(c1ccc(NC(=O)c2ccc3c(c2)OCO3)cc1OCc1ccccc1)S(C)(=O)=O
IC50 [1]: 62.9 µM

Cc1ccc(C)c(COc2cc(NC(=O)c3ccc4c(c3)OCO4)ccc2N(CCCCCCNC(=O)CCCC[C@H]2SC[C@H]3NC(=O)N[C@H]32)S(C)(=O)=O)c1
Activity [2]: Active
Activity [3]: Active
Activity [4]: Active
Activity [5]: Active
Activity [6]: Active
Activity [7]: Active
Activity [8]: inactive
Activity [9]: Active
IC50 [1]: 2 µM

COC(=O)Nc1nc2cc(C(=O)c3cccs3)ccc2[nH]1
Activity [10]: Active

CCc1cc(-c2oncc2-c2ccc(OC)cc2)c(O)cc1OC
Activity [11]: Active
inhibition [12]: Active

Cc1ccc(C)c(COc2cc(NC(=O)c3ccc4c(c3)OCO4)ccc2N(C)S(C)(=O)=O)c1
inhibition [13]: Dose-dependent effect
inhibition [14]: Active
inhibition [15]: Active
inhibition [16]: Active
inhibition [17]: Active
